Test results: ChEMBL document CHEMBL3588826, “Chimeric derivatives of functionalized amino acids and α-aminoamides: compounds with anticonvulsant activity in seizure models and inhibitory actions on central, peripheral, and cardiac isoforms of voltage-gated sodium channels” (Bioorg Med Chem, 2015)
Active and inactive are the calls of the source. The calls are words filed in the database; no cut-off is given here.

Assays:
Mus musculus = experiment: Anticonvulsant activity in ip dosed albino Carworth Farms No. 1 mouse measured at 0.25 hrs by maximal electroshock seizure test; type: functional; conditions: Carworth Farms No. 1, ip
Procedure, shortened: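 Screened under the NIH anticonvulsant program in male albino Carworth Farms No. 1 mice (ip) and male albino Sprague-Dawley rats (ip or oral). Protection tested by maximal electroshock or 6 Hz (32 mA) psychomotor stimulation.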

[1] = Protective index, ratio of TD50 for behavioural toxicity in po dosed albino Sprague-Dawley rat to ED50 for anticonvulsant activity in po dosed MES albino Sprague-Dawley rat model; type: organism-based; conditions: in vivo, read-out: Ratio TD50/ED50
Procedure, shortened: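 Male albino Sprague-Dawley rats were dosed ip or orally. Protective index = TD50/ED50, the ED50 taken from maximal electroshock by the same route.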

Rattus norvegicus [2] = experiment: Anticonvulsant activity in ip dosed albino Sprague-Dawley rat measured at 2 hrs by maximal electroshock seizure test; type: functional
Procedure, shortened: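 Screened under the NIH Anticonvulsant Screening Program in male rodents, with mice and rats dosed ip and rats also dosed po. Maximal electroshock (MES) and 6 Hz (32 mA) psychomotor seizure tests were run.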

Rattus norvegicus [3] = organism: Rattus norvegicus; experiment: Effect on steady state activation of voltage-gated sodium channel in rat embryonic cortical neurons at 10 uM by whole cell patch-clamp electrophysiology
Procedure, shortened: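 Rat embryonic day 19 cortical neurons, cultured 7–10 days, were whole-cell voltage-clamped at room temperature with 1–2 MΩ electrodes, with compound at 10 μM and 0.1% DMSO as control. Fast inactivation: 500 ms prepulses, then a test pulse. Activation: conductance G = I/(Vm − Vrev). V1/2 and k came from Boltzmann fits to individual cells, averaged (mean ± SEM), 5–7 cells per condition.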

Rattus norvegicus [4] = organism: Rattus norvegicus; experiment: Frequency-dependent inhibition of voltage-gated sodium channel in rat embryonic cortical neurons assessed as current amplitude at 10 uM measured at holding potential of -80 mV by whole cell patch-clamp electrophysiology
Procedure, shortened: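 E19 rat cortical neurons cultured 7–10 days were recorded by whole-cell voltage clamp at room temperature. Compound was at 10 μM versus 0.1% DMSO. A pulse train was applied, and available current was taken as peak current at pulse N divided by peak at pulse 1.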

[5] = target: Sodium channel protein type 9 subunit alpha (Homo sapiens) (UniProt Q15858); experiment: Inhibition of human Nav1.7 expressed in HEK293 cells assessed as transition of channels to slow-inactivated state at 10 uM measured at -50 mV by whole cell patch-clamp electrophysiology; type: cell-based
Sequence of Sodium channel protein type 9 subunit alpha (Homo sapiens) (Q15858 whole entry, looked up): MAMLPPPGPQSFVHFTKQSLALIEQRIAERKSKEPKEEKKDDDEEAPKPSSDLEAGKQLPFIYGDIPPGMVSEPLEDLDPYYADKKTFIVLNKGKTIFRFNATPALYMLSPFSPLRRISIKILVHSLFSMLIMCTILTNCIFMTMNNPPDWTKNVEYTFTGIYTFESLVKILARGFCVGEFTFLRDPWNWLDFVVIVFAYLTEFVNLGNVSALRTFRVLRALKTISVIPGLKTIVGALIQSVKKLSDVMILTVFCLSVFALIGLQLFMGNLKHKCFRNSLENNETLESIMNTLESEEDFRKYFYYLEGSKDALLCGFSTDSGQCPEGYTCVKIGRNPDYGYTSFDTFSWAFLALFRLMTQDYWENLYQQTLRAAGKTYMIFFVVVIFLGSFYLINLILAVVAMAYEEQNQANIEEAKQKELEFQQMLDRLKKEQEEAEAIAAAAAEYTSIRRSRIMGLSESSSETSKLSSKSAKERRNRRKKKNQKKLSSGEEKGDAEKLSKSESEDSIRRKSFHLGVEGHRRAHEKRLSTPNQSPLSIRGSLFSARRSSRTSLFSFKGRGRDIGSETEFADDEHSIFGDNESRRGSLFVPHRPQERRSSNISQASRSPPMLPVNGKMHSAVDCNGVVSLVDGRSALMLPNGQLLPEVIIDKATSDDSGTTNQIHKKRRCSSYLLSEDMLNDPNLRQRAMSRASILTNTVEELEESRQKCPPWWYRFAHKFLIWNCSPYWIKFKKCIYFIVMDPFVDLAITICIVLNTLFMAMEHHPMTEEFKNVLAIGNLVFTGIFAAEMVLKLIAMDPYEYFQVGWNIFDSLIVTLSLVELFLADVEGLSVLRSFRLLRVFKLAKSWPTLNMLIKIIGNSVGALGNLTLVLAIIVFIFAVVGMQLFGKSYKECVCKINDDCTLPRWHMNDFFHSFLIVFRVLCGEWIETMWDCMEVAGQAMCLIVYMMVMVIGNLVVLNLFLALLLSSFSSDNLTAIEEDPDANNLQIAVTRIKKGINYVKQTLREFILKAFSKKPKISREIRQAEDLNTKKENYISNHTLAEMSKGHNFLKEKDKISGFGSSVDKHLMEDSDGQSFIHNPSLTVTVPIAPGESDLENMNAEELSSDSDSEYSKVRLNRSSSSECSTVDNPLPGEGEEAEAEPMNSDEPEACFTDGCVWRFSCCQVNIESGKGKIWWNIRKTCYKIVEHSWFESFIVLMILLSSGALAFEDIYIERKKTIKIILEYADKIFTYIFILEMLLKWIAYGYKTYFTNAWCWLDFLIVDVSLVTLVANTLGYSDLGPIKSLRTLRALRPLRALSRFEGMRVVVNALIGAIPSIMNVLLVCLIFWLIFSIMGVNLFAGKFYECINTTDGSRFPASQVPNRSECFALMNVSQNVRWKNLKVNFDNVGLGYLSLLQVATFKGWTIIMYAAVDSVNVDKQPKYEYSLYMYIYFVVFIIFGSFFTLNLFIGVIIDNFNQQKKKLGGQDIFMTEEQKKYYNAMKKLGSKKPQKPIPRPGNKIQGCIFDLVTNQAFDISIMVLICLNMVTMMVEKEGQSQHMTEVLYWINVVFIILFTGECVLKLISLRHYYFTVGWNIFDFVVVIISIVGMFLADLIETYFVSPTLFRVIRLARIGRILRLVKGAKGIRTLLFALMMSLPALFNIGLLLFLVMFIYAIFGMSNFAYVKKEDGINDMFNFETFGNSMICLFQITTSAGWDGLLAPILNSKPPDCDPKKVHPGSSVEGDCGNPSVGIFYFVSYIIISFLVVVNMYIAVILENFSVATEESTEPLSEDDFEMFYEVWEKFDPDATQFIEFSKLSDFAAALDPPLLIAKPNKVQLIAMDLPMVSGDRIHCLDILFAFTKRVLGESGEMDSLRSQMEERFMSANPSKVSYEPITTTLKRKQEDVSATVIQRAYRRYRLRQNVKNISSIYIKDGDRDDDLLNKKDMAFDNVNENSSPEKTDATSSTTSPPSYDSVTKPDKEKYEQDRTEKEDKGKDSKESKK
Procedure, shortened: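 HEK293 cells stably expressing hNav1.1, rNav1.3, hNav1.7 or hNav1.5 were grown in DMEM with 10% FBS. Recordings were whole-cell voltage clamp at room temperature, with 10 μM compound versus 0.1% DMSO. Slow inactivation at −50 mV was calculated as 1 minus normalized peak INa. Nav1.5 used hyperpolarized protocols. Data are from 5–6 cells.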

[6] = target: Sodium channel protein type 5 subunit alpha (Homo sapiens, UniProt Q14524); experiment: Inhibition of human Nav1.5 expressed in HEK293 cells assessed as half-maximal voltage for steady state activation at 10 uM by whole cell patch-clamp electrophysiology (reference value: -55.71 +/-3.81 mV); type: cell-based; conditions: hek293, 10 µM
[7] = target: Sodium channel protein type 3 subunit alpha (Rattus norvegicus) (UniProt P08104); experiment: Frequency-dependent inhibition of rat Nav1.3 expressed in HEK293 cells assessed as current amplitude at 10 uM by whole cell patch-clamp electrophysiology; type: cell-based
Sequence of Sodium channel protein type 3 subunit alpha (Rattus norvegicus) (P08104 whole entry): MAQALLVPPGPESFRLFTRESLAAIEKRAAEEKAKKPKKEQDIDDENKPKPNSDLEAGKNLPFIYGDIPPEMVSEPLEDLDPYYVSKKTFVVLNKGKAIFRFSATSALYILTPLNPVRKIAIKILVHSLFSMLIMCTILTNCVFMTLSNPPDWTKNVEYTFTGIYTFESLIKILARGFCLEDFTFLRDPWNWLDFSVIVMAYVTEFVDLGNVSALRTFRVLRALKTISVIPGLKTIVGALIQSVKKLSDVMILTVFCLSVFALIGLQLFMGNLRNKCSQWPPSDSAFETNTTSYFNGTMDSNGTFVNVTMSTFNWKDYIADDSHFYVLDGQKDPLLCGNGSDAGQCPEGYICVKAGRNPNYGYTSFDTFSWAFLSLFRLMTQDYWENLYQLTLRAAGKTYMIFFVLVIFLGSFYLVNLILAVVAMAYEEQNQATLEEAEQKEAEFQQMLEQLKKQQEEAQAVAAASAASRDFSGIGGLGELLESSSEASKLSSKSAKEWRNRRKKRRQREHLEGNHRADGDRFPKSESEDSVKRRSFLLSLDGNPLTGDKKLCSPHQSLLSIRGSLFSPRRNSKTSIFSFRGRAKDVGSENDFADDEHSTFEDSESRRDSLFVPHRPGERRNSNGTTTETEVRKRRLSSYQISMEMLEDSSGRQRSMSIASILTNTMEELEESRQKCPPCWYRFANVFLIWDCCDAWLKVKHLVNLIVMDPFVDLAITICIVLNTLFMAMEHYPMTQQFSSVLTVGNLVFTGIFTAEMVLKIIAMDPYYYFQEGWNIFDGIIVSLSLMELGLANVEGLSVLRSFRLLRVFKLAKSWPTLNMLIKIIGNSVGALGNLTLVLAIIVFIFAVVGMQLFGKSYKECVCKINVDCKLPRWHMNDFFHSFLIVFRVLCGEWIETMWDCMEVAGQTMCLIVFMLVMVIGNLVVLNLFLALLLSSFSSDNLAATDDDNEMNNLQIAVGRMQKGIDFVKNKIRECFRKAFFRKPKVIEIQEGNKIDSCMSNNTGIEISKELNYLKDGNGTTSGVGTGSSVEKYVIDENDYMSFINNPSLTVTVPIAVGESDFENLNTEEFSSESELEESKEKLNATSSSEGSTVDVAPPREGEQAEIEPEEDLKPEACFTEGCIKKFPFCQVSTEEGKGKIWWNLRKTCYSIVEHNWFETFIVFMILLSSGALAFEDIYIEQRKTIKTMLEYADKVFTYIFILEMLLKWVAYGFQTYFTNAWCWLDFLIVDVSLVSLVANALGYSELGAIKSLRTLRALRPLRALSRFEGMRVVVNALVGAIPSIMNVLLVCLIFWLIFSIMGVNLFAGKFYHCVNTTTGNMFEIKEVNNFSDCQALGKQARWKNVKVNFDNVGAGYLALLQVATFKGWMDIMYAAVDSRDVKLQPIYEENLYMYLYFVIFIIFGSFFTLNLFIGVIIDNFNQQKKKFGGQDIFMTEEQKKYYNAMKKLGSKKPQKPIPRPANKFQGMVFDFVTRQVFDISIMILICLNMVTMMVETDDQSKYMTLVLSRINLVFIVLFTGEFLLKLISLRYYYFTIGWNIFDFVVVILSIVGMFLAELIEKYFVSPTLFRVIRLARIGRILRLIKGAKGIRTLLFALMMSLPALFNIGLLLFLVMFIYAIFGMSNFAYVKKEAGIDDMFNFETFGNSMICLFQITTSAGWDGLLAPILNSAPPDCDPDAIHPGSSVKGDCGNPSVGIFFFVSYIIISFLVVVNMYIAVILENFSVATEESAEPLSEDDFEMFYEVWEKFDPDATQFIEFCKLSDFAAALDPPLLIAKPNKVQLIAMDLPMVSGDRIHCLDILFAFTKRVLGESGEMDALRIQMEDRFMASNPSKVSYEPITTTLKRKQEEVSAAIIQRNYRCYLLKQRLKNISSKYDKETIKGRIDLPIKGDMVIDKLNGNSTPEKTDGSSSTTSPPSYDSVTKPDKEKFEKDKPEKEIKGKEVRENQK
Procedure, shortened: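 Stable HEK293 lines expressing hNav1.1, rNav1.3, hNav1.7 or hNav1.5 were recorded by whole-cell voltage clamp at room temperature, with 10 μM compound versus 0.1% DMSO. A 30-pulse train was applied, and the read-out was the fraction of current remaining at the last pulse normalized to the first. Nav1.5 used hyperpolarized protocols.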

Rattus norvegicus [8] = experiment: Anticonvulsant activity in ip dosed rat assessed as decrease in partial complex or temporal lobe seizures by hippocampal kindeld seizure test; type: functional
Cytochrome P450 2C9 = Cytochrome P450 2C9 (Homo sapiens, UniProt P11712); experiment: Inhibition of human CYP2C9 at 10 uM; type: ADME
Sequence of Cytochrome P450 2C9 (P11712 whole entry): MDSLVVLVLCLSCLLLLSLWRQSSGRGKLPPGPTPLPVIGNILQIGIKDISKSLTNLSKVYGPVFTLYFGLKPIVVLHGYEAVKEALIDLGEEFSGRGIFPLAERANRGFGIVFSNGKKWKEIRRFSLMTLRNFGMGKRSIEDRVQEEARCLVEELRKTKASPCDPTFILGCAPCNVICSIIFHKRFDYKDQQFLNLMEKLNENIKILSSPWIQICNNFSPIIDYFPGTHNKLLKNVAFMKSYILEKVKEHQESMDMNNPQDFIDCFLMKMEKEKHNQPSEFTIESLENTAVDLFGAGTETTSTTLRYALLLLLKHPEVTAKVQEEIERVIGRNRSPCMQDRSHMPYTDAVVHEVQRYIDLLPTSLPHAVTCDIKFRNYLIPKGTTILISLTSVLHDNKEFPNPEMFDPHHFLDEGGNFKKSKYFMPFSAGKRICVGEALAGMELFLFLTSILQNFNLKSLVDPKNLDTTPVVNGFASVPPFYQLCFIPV
Procedure, shortened: (§1)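 Test compound at 10 μM against a human CYP450 panel (CYP1A2, 2B6, 2C8, 2C9, 2C19, 2D6, 3A4/5). Direct inhibition was measured, and time-dependent inhibition was measured after a 30-min preincubation.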

Cytochrome P450 2C19 = Cytochrome P450 2C19 (Homo sapiens, UniProt P33261); experiment: Inhibition of human CYP2C19 at 10 uM; type: ADME; procedure, shortened: as §1
Sequence of Cytochrome P450 2C19 (P33261 whole entry): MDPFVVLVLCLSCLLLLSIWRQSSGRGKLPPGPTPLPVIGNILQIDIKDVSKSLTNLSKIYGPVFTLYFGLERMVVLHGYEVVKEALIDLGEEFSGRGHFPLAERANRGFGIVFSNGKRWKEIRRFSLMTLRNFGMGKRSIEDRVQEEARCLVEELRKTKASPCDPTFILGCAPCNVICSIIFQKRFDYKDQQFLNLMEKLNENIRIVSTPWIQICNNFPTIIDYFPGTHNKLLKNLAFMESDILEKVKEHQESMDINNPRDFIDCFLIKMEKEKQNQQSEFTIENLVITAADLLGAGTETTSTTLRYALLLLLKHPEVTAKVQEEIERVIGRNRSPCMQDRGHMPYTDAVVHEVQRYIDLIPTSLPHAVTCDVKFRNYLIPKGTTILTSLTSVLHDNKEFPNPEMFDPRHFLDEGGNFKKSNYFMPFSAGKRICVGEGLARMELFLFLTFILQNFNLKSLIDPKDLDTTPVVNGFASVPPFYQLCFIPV

CYP2C8 = target: T1, CYP2C8 (Homo sapiens, UniProt P10632); experiment: Time-dependent inhibition of human CYP2C8 measured after 30 mins preincubation period; type: ADME; procedure, shortened: as §1
T1 sequence (P10632 whole entry): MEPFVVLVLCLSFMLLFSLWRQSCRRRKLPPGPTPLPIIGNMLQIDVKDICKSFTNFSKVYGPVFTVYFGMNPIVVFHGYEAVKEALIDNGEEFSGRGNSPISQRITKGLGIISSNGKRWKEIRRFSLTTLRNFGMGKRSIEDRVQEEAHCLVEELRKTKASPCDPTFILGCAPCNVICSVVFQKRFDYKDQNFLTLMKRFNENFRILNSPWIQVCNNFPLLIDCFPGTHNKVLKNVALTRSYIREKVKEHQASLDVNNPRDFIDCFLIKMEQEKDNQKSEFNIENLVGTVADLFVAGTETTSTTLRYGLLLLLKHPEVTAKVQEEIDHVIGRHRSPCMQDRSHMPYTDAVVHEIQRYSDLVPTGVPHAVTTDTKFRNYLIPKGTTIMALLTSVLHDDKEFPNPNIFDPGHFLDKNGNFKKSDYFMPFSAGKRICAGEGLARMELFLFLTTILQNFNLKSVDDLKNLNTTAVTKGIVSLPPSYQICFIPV

Rattus norvegicus [9] = experiment: Toxicity in po dosed Sprague-Dawley rat assessed as adverse effects administered via gavage; type: organism-based; conditions: in vivo
Procedure, shortened: (§2)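 Non-GLP 7-day repeated-dose study in female Sprague-Dawley rats, given by oral gavage at 20, 60 and 180 mg/kg/day. Endpoints: weight bearing, gait coordination, respiratory rate, relative organ weights, clinical chemistry and gross pathology, giving a NOAEL. The ratio divides the NOAEL by the oral MES ED50.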

Rattus norvegicus [10] = experiment: Ratio of NOAEL in Sprague-Dawley rat to ED50 for anticonvulsant activity in po dosed Sprague-Dawley rat by MES test; procedure, shortened: as §2
Rattus norvegicus [11] = experiment: Toxicity in po dosed Sprague-Dawley rat assessed as changes in respiratory rate administered via gavage; type: organism-based; conditions: in vivo
Procedure, shortened: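 Non-GLP 7-day repeated-dose study in female Sprague-Dawley rats given oral gavage at 20, 60 and 180 mg/kg/day. Endpoints were weight bearing, gait coordination, respiratory rate, relative organ weights, clinical chemistry and gross pathology, with NOAEL determined.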

Rattus norvegicus [12] = experiment: Toxicity in po dosed Sprague-Dawley rat assessed as gross pathological changes administered via gavage; type: organism-based; conditions: in vivo
Procedure, shortened: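 Non-GLP repeated-dose study: female Sprague-Dawley rats given compound by oral gavage once daily for 7 days at 20, 60 and 180 mg/kg/day. Endpoints included weight bearing, gait coordination, respiratory rate, relative organ weights (liver, spleen, thymus), clinical chemistry and gross pathology; NOAEL derived.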

COC[C@@H](NC(C)=O)C(=O)NCc1ccc(Oc2cccc(OC(F)(F)F)c2)cc1
ED50 (Mus musculus): 6.5 mg/kg
selectivity ratio [1]: 29
ED50 (Rattus norvegicus [2]): 5.7 mg/kg
Activity (Rattus norvegicus [3]): inactive
inhibition (Rattus norvegicus [4]): inactive
inhibition [5]: Active
V1/2 [6]: -48.99 mV
inhibition [7]: inactive
ED50 (Rattus norvegicus [8]): 22 mg/kg
inhibition (INH) (Cytochrome P450 2C9): Not Active
inhibition (INH) (Cytochrome P450 2C19): Not Active
inhibition at 0.5 h (CYP2C8): 16%
NOAEL (Rattus norvegicus [9]): 60 mg/kg/day
Ratio (Rattus norvegicus [10]): 10
Activity (Rattus norvegicus [11]): Toxic
Activity (Rattus norvegicus [12]): Toxic
